High-throughput results as filed in PubChem BioAssay.
MrgX1 allo act = allosterically activates human MrgX1 receptor signaling | actives 0.63% (n = 310,000) | B-score at 10 µM | MrgX1-HEK293, Fluo-4 calcium flux, FDSS; hits give high values;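 active = plate-corrected calcium response at least 3 library SD above typical, normal starting fluorescence, not activating the receptor alone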;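 note: compound read alongside a low EC10 to EC30 dose of BAM8-22 agonist; peak minus trough fluorescence over baseline measured at the second addition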
Target sequence (Q96LB2 whole entry, looked up): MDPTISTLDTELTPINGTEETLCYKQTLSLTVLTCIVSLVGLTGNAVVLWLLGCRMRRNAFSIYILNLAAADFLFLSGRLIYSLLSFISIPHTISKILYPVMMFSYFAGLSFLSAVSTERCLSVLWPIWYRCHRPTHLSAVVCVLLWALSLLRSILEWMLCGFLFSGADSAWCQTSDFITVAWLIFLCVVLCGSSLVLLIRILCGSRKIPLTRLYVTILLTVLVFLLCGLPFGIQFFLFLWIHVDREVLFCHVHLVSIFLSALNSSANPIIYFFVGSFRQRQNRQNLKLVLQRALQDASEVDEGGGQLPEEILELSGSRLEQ
MrgX1 ag = agonists of human MrgX1 receptor; MrgX1-HEK293 cells, Fluo-4 calcium fluorescence, agonist mode; hits give high values; actives 0.44% (n = 310,000); Q96LB2; B-score at 10 µM; AID 588627;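 active = calcium response B-score plate-corrected fluorescence ratio at least 3 library SD, with starting fluorescence B-score inside 5 SD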
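times = overnight plating, then 30 min 37 °C plus 30 min room-temperature dye loading | assay system = stable human MrgX1 HEK293 cell line | input = fifteen thousand cells per well | signal = kinetic calcium dye fluorescence, Fluo-4 NW | dosing = compound delivered in addition one of three | read-out = B-scored fluorescence response ratio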
RGS4 inh = human RGS4 inhibition. P49798. HEK293 M3R/RGS4 inducible, Fluo-4 calcium flux; hits give high values; triggered by carbachol at its EC20. B-score at 10 µM. actives 0.45% (n = 310,000). AID 463165;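 active = B-score, a plate-corrected calcium signal, over three deviations above library mean, with baseline fluorescence within five deviations of library mean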;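 note: RGS4 expression induced by doxycycline in cells with stable M3 receptor; B-score is computed from the integrated fluorescence ratio over baseline after carbachol; higher B-score means a larger calcium signal and so more RGS4 inhibition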
MrgX1 antagonist = antagonists of human MrgX1 receptor; Q96LB2; MRGX1-HEK293 calcium flux, Fluo-4, BAM8-22 antagonism; hits give low values; B-score at 10 µM; actives 1.3% (n = 310,000);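 active = calcium-response B-score plate-corrected more than 3 library SD below zero, starting fluorescence within 5 deviations, no agonist response on first addition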;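 note: peak minus trough fluorescence over baseline after final BAM8-22 challenge near maximal dose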
RGS4 act = RGS4 potentiation or activation. HEK293 M3R/inducible RGS4, carbachol calcium flux Fluo4; hits give low values. B-score at 10 µM. actives 0.92% (n = 310,000);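 active = B-score of the integrated calcium signal more than 4 SD below the library mean, with starting fluorescence not abnormally high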;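 note: negative B-score means reduced calcium response which marks RGS4 activation or potentiation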
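Test system: HEK293 cells with stable M3R and inducible RGS4; also added: carbachol at ECmax as muscarinic agonist stimulus; schedule: dye loading 30 min 37 °C, buffer rest 30 min RT; technique: kinetic calcium fluorescence imaging with Fluo4-AM dye, 2 µM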
MrgX1 antag conf = confirmation of human MrgX1 receptor antagonists. shares compounds with MrgX1 antagonist. remaining BAM8-22 calcium response % of control (hits give low values), % at 10 µM. MrgX1-HEK293, BAM8-22 calcium flux, Fluo-4; hits give low values. actives 19% (n = 2,300);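 active = remaining agonist calcium response no higher than 100% minus 3 SD of agonist-only control wells, with starting fluorescence near control levels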;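 note: agonist BAM8-22 given at a near maximal EC90 to ECmax level; peak minus minimum fluorescence divided by baseline after agonist addition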
HEK293 Ca flux = counter-screen for MrgX1 antagonists: effect in parental HEK293 cells; actives 2% (n = 4,000); Fluo-4 calcium fluorescence, FDSS; fluorescence ratio F(max-min)/F0 at 10 µM; shares compounds with MrgX1 antagonist;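 active = duplicate-averaged calcium fluorescence ratio at least three times the standard deviation of buffer wells, a nonspecific response in parental cells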
HEK293 Ca counter = counter-screen for MrgX1 allosteric activators: effect in parental HEK293 cells; fluorescence ratio F(max-min)/F0 at 10 µM; parental HEK293 calcium flux, Fluo-4 fluorescence ratio; hits give high values; shares compounds with MrgX1 antagonist; actives 0.4% (n = 4,000); AID 624114;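 active = calcium fluorescence ratio, averaged over duplicates, at least 3 SD of the buffer-well ratio, meaning a nonspecific response in receptor-free cells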;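 note: untransfected parental HEK293 lacking MrgX1 used as counterscreen for MrgX1 allosteric activators; fluorescence change taken during the second addition on a kinetic imager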
HEK293 Ca cntr2 = counter-screen for MrgX1 activators: effect in parental HEK293 cells. shares compounds with MrgX1 antagonist. Fluo-4 calcium fluorescence (FDSS); hits give high values. fluorescence ratio F(max-min)/F0 at 10 µM. actives 8.7% (n = 4,000). AID 624115;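 active = calcium fluorescence ratio at least three times the spread of buffer wells, meaning a non-specific response in parental cells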
* marks the source's active call; other numbers are inactive results; i = inactive; . = no result given. Compounds with a hit are over-represented: about 3.5% of the library has one in this group of screens.

SMILES	MrgX1 allo act	MrgX1 ag	RGS4 inh	MrgX1 antagonist	RGS4 act	MrgX1 antag conf	HEK293 Ca flux	HEK293 Ca counter	HEK293 Ca cntr2
COCCn1c(SC(C)C(=O)NCC2CCCO2)nc2sc3c(c2c1=O)CCC3 (configuration not stated)	i	i	i	i	i	.	.	.	.
Cc1nc2c(-c3ccc(Cl)cc3)cnn2c2c1CCC2	i	i	i	-5.1*	i	i	i	i	i
OCCN(CC#CC(O)(c1ccccc1)C1CCCCC1)CCO (configuration not stated)	i	i	i	i	i	.	.	.	.
O=C1c2ccccc2C(=O)N1CC(O)CN1CCOCC1 (configuration not stated)	i	i	i	-5.2*	i	i	i	i	i
CN(C)S(=O)(=O)c1cccc(NC(=O)c2sccc2-c2ccccc2)c1	i	i	i	i	i	.	.	.	.
OCC[C@@H]1C[C@@H](O)[C@H](O)[C@@]2(CCc3ccccc3CO2)O1	i	i	i	-5*	i	i	i	i	i
Cc1c(Cl)ccc2c(C(N)=O)cc(-c3ccccn3)nc12	i	i	i	i	i	.	.	.	.
CCOC(=O)C1CCN(C(=O)COC(=O)CSc2ccc(C(N)=O)cc2[N+](=O)[O-])CC1	i	i	i	i	i	.	.	.	.
COc1ccccc1N1N=C(c2ccc([N+](=O)[O-])cc2)CC1c1ccccc1 (configuration not stated)	i	i	i	-15*	i	i	0.69*	i	i
Cc1cccc(NC(=O)c2ccccc2NC(=O)C2CCCCC2)c1C	i	i	i	-5*	i	i	i	i	i
Cc1ccccc1CN1CCN(S(=O)(=O)c2cccs2)CC1	i	i	i	-4.6*	i	i	i	i	i
CSc1cccc(CN2CCN(Cc3ccccc3)C(CCO)C2)c1 (configuration not stated)	i	i	i	-5.2*	i	83%*	i	i	i
CSc1ccc(CN2CCN(Cc3ccccc3)C(CCO)C2)cc1 (configuration not stated)	i	i	i	-4.8*	i	83%*	i	i	i
CCOC(=O)Nc1ccc2c(c1)N(C(=O)CCN1CCN(C)CC1)c1ccccc1S2	i	i	i	i	i	.	.	.	.
Cc1ccc(C)c(-n2c(SCC(=O)Nc3nonc3C)nnc2-c2ccoc2C)c1	i	i	i	-5.4*	i	83%*	i	i	i
COC(=O)C1=C(O)/C(=C/c2cccc(OC)c2O)N=C1C	i	i	i	i	i	.	.	.	.
CC(=O)NCCc1c[nH]c2ccc(O)cc12	i	i	i	-5.1*	i	i	i	i	i
CC(=O)NCCC(=O)Nc1sc2c(c1-c1nc3ccccc3[nH]1)CCCC2	i	i	i	i	i	.	.	.	.
O=[N+]([O-])c1cc2oc3c(c2c(C=NCc2ccccc2)c1O)CCCC3	i	i	i	i	i	.	.	.	.
C=CCSc1n[nH]c2nc3c(c(=O)n12)C1(CCCC1)Cc1ccccc1-3	i	i	.	i	.	.	.	.	.
N#Cc1ccc(-c2cccs2)nc1SCc1cccnc1	i	i	i	i	i	.	.	.	.
Cn1c2ccccc2c(=O)c2c(=O)n(-c3ccccc3)c(C3CCCCC3)nc21	i	i	i	i	i	.	.	.	.
